Results taken from ChEMBL document CHEMBL1121744, “Synthesis and antihypertensive activity of a series of 8-substituted 1-oxa-3,8-diazaspiro[4.5]decan-2-ones” (J Med Chem, 1981).
Where “and” joins values, the source holds several entries; their conditions need not be identical. Equal values may be shown once. Calls of active or inactive are those of the source. No cut-off for these calls is given here.

How the values were obtained:
[1] = system: Rattus norvegicus; test: Antihypertensive activity as percentage fall in systolic blood pressure in spontaneously hypertensive rats after a period of 4 hr for a dose of 50 mg/kg po; NS=Not significant; assay type: functional, organism-based; design: dose 50 mg/kg; conditions: Artery
How it was run: (§1)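 Male Okamoto-Aoki SHR, trained, in groups of four matched for systolic pressure, with a concurrent vehicle control group. Oral dosing on two consecutive mornings, in water as solution or suspension at 0.1 mL/10 g. On day 2 rats were restrained at 30.0 ± 1.0 °C. Tail-cuff systolic pressure, four traces per rat, read at each hour. Per cent fall versus control; 1-tail t test, p ≤ 0.05.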

[2] = system: Rattus norvegicus; test: The antihypertensive activity as percentage fall in systolic blood pressure in spontaneously hypertensive rats after a period of 1 hr for a dose of 50 mg/kg po
[3] = Distribution coefficient between 1-Octanol and phosphate buffer at pH7.4; assay type: physicochemical; conditions: 1-octanol/phosphate buffer, pH 7.4
How it was run: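 Octanol/buffer distribution measured at pH 7.4 in phosphate with sodium chloride. Either HPLC (0.004 M) or shake flask.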

[4] = system: Rattus norvegicus; test: The antihypertensive activity as percentage fall in systolic blood pressure in spontaneously hypertensive rats after a period of 4 hr for a dose of 50 mg/kg po
[5] = system: Rattus norvegicus; test: Antihypertensive activity as percentage fall in systolic blood pressure in spontaneously hypertensive rats after a period of 3 hr for a dose of 50 mg/kg po; NS=Not significant; assay type: functional, organism-based; design: dose 50 mg/kg; conditions: Artery; how it was run: as §1
[6] = system: Rattus norvegicus; test: The antihypertensive activity as percentage fall in systolic blood pressure in spontaneously hypertensive rats after a period of 2 hr for a dose of 50 mg/kg po
[7] = system: Rattus norvegicus; test: Antihypertensive activity as percentage fall in systolic blood pressure in spontaneously hypertensive rats after a period of 1 hr for a dose of 50 mg/kg po; NS=Not significant; assay type: functional, organism-based; design: dose 50 mg/kg; conditions: Artery; how it was run: as §1
[8] = system: Rattus norvegicus; test: Antihypertensive activity as percentage fall in systolic blood pressure in spontaneously hypertensive rats after a period of 2 hr for a dose of 50 mg/kg po; NS=Not significant; assay type: functional, organism-based; design: dose 50 mg/kg; conditions: Artery; how it was run: as §1
[9] = system: Rattus norvegicus; test: The antihypertensive activity as percentage fall in systolic blood pressure in spontaneously hypertensive rats after a period of 3 hr for a dose of 50 mg/kg po
[10] = molecular target: T1, Adrenergic receptor alpha-2 (Rattus norvegicus, UniProt P22086+P19328+P22909); test: Antagonistic potency of compound for Alpha-2 adrenergic receptor; assay type: functional
T1 sequence (P22086 whole entry): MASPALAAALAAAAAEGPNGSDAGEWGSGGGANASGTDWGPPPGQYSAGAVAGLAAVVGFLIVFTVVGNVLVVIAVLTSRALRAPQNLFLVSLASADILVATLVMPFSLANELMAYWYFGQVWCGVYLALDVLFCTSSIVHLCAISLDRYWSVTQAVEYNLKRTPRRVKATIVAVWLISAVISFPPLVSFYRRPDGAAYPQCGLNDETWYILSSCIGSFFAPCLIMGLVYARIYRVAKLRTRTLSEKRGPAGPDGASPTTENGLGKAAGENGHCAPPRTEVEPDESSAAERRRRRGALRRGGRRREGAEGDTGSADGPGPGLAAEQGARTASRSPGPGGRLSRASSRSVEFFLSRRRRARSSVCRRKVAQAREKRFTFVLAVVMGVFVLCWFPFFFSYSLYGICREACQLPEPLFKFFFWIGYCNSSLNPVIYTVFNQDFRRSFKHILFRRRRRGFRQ
T1 sequence (P19328 whole entry): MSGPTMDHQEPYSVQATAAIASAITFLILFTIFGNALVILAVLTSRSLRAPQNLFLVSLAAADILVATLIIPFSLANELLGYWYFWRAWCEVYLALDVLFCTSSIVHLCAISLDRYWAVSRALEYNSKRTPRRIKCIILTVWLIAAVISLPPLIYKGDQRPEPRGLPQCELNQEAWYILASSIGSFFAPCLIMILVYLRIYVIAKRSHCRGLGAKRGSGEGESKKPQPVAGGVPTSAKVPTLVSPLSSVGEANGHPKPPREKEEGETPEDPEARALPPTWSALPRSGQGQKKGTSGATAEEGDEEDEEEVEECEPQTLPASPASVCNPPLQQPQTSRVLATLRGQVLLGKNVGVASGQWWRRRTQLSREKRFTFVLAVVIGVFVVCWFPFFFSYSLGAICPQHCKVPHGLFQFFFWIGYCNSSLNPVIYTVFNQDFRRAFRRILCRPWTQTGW
T1 sequence (P22909 whole entry): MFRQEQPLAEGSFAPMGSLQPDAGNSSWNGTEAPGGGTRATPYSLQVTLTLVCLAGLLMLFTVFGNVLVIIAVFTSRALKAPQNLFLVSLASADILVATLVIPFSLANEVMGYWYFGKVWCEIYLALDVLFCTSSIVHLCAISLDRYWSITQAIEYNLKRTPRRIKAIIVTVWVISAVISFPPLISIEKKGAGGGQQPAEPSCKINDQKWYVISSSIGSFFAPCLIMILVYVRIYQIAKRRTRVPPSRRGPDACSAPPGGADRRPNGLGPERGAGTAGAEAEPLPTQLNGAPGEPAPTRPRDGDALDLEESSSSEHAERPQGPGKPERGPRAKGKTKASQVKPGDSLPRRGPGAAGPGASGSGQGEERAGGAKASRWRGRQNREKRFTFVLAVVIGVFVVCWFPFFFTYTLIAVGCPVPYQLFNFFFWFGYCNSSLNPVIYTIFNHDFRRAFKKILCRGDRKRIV

[11] = system: Rattus norvegicus; test: Antihypertensive activity as percentage fall in systolic blood pressure in spontaneously hypertensive rats after a period of 1 hr for a dose of 50 mg/kg; assay type: functional, Artery
How it was run: (§2)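 Male Okamoto-Aoki SHR, trained, in groups of four matched for mean systolic pressure; one group per run received water vehicle. Oral dosing in water (0.1 mL per 10 g) on two consecutive mornings. After the day-2 dose, rats were restrained at 30.0 ± 1.0 °C. Systolic pressure was read by tail cuff (inflated to 300 mmHg, first pulse) at 1–4 h. % fall is versus the untreated control group, by 1-tail t test (p ≤ 0.05).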

[12] = system: Rattus norvegicus; test: Percentage fall in systolic blood pressure in spontaneously hypertensive rats after 2 hr following 50 mg/kg p.o.; assay type: functional, Artery; conditions: route oral, 50 mg/kg; how it was run: as §2
[13] = molecular target: T2, Adrenergic receptor alpha-1 (Rattus norvegicus, UniProt P15823+P23944+P43140); test: Antagonistic potency of compound for Alpha-1 adrenergic receptor; assay type: functional
T2 sequence (P15823 whole entry): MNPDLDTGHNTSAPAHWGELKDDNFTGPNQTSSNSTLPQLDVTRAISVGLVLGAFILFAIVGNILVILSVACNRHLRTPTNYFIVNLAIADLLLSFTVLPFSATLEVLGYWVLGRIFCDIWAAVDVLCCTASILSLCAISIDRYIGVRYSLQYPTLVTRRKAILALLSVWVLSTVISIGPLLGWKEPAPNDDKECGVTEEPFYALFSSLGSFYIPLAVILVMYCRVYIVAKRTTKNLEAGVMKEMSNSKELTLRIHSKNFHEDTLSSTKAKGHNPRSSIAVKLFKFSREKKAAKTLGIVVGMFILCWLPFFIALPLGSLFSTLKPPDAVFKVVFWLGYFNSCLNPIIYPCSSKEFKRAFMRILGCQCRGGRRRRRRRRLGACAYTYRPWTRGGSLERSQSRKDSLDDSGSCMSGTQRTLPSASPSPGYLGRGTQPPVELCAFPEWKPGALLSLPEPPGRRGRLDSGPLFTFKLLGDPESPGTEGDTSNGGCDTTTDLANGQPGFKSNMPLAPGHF
T2 sequence (P23944 whole entry): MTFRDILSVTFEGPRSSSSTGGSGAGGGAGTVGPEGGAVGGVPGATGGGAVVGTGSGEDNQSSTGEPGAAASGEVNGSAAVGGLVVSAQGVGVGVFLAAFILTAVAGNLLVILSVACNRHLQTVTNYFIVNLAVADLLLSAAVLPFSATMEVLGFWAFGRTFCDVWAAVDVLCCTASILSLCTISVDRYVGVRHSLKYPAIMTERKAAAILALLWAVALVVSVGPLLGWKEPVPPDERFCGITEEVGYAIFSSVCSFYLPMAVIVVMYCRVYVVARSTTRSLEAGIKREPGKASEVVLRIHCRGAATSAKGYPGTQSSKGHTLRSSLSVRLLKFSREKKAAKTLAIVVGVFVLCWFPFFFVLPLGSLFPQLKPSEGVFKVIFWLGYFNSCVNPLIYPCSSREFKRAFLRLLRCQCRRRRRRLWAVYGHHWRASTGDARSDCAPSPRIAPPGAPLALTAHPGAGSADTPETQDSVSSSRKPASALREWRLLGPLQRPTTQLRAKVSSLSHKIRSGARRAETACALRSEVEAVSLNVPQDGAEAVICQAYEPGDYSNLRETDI
T2 sequence (P43140 whole entry): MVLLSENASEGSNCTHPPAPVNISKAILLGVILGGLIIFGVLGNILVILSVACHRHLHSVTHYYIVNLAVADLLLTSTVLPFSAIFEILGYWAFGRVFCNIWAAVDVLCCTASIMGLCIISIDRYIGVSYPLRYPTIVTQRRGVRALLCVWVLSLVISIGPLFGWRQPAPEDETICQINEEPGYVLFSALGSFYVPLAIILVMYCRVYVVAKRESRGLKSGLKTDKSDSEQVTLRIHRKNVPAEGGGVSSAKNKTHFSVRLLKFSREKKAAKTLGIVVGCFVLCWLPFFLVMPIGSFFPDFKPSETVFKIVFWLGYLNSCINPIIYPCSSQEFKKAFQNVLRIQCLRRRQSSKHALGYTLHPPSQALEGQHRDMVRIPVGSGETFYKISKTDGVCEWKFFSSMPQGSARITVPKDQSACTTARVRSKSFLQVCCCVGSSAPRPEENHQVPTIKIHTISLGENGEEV

[14] = system: Rattus norvegicus; test: Percentage fall in systolic blood pressure in spontaneously hypertensive rats after 3 h following 50 mg/kg p.o.; assay type: functional, Artery; conditions: route oral; how it was run: as §2
[15] = system: Rattus norvegicus; test: The antihypertensive activity as percentage fall in systolic blood pressure in spontaneously hypertensive rats after a period of 4 hr for a dose of 75 mg/kg po; NS=Not significant; assay type: functional, organism-based; design: dose 75 mg/kg; conditions: Artery; how it was run: as §1
[16] = system: Rattus norvegicus; test: The antihypertensive activity as percentage fall in systolic blood pressure in spontaneously hypertensive rats after a period of 3 hr for a dose of 75 mg/kg po; NS=Not significant; assay type: functional, organism-based; design: dose 75 mg/kg; conditions: Artery; how it was run: as §1

| Structure (SMILES) | Decrease in blood pressure [1] | Decrease in blood pressure [2] | logD [3] | Decrease in blood pressure [4] | Decrease in blood pressure [5] | Decrease in blood pressure [6] | Decrease in blood pressure [7] | Decrease in blood pressure [8] | Decrease in blood pressure [9] | pA2 [10] | Decrease in blood pressure [11] | Decrease in blood pressure [12] | pA2 [13] | Decrease in blood pressure [14] | Decrease in blood pressure [15] | Decrease in blood pressure [16] |
| --- | --- | --- | --- | --- | --- | --- | --- | --- | --- | --- | --- | --- | --- | --- | --- | --- |
| CN1CC2(CCN(CCc3c[nH]c4ccccc34)CC2)OC1=O | inactive | 23% | 1.73 | 9% | inactive | 18% | inactive | inactive | 8% |  |  |  |  |  |  |  |
| CCC1NC(=O)OC12CCN(CCc1c[nH]c3ccccc13)CC2 (centres undefined) |  | 23% | 1.95 | 22% |  | 27% |  |  | 17% | 6 | 39% | 27% and 26% | 7.6 | 17% |  |  |
| CC(C)N1CC2(CCN(CCc3c[nH]c4ccccc34)CC2)OC1=O |  | 22% | 2.4 |  |  | 9% |  |  |  |  |  |  |  |  | inactive | inactive |
